Only some compounds are listed: those with a hit (about 2.4% of all), similar ones and a draw of the others.
Runt-SMMHC FRET = blocks binding of human RUNX1 Runt domain to CBFb-SMMHC. Q01196+Q13951. Cerulean-Runt/Venus-CBFb-SMMHC FRET ratio 530/480, 1 h. inhibition, % at 20 µM. 220,000 compounds, 0.74% hits. AID 1434;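 active = mean inhibition across duplicate retests at 20 µM reaching about 50%, limit read from the data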;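 also: 0% = DMSO wells and 100% = wells with excess untagged CBFb-SMMHC; inhibitors lower the FRET ratio by blocking Runt binding to CBFb-SMMHC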
EBV gp42 inh = blocks Epstein-Barr virus glycoprotein 42 binding; 220,000 compounds, 0.42% hits; Q1HVG2; AID 1085; Fluorescence polarization binding assay, mP read-out; inhibition, % (tested at 21.74 µM); in the data active = inhibition above about 50%
LANA-H2A inh = blocks KSHV LANA binding to histone H2A/H2B | 320,000 compounds, 0.6% hits | cell-free LANA-H2A/H2B peptide, fluorescence polarization | inhibition, % (test concentration not listed) | Q9QR71; in the data active = inhibition mostly above about 10%, no sharp cut-off; inactive = mostly below about 6.7%
RanGTP-Impb inh = inhibitors of RanGTP-importin-beta interaction, primary screen, biochemical, FRET, CFP-Ran, YFP-importin-beta, homogeneous; 300,000 compounds, 1.1% hits; cell-free CFP-Ran/YFP-importin-beta FRET ratio; inhibition, % (no concentration beside the values);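 active = more than half of the replicate wells show a fall in the fluorescence ratio signal beyond about 16%, limit read from the data, passing the limit was not always enough; inconclusive = exactly half of the replicate wells pass the set limit; inactive = fewer than half of replicates pass the limit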;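 also: 0% = DMSO wells and 100% = Ran loaded with GDP instead of GTP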
MEX-5 binding = C. elegans MEX-5 TCR-2 RNA binding activity; 300,000 compounds, 0.38% hits; Q9XUB2; MEX-5/FITC-TCR2 RNA binding, fluorescence polarization; hits give low values; activity score (negative = inhibition of binding), % at 10 µM; AID 1832;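 active = inhibition past about -25% in most replicates, and total fluorescence under double the plate's negative control median, limit read from the data; inconclusive = replicates evenly split on the limit, or fluorescence at least double controls; inactive = too little inhibition in most replicates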;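 also: 0% = DMSO and -100% = 5 µM competing unlabeled TCR2 RNA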
Runt-CBFb FRET = inhibitors of human RUNX1 Runt domain binding to CBFb | Q01196+Q13951 | Cerulean-Runt/Venus-CBFb FRET ratio 530/480, 1 h | inhibition, % at 20 µM | 220,000 compounds, 0.46% hits | AID 1496;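 active = inhibition over about 50% at 20 µM in the single-dose screen, limit read from the data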;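 also: 0% = DMSO wells and 100% = excess unlabeled CBFb competitor control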
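Reagent – Venus-CBFb binding partner, 100 nM · Assay system – Cerulean-tagged RUNX1 Runt domain (FRET donor) fusion protein · Input – 100 nM per protein · Incubation – two 1 h room-temperature incubations shielded from light · Measured by – FRET fluorescence · Medium – Tris buffer pH 7.5 with salts and BSA · Benchmarks – unlabeled CBFb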
* marks the source's active call; other numbers are inactive results; i = inactive; ? = inconclusive; . = no result shown; + = active, no number; ! = not active in a repeat.

SMILES	Runt-SMMHC FRET	EBV gp42 inh	LANA-H2A inh	RanGTP-Impb inh	MEX-5 binding	Runt-CBFb FRET
CC1=C(C#N)C(=O)NC(=O)/C1=C/c1ccc(-c2ccc(S(N)(=O)=O)cc2)o1	14	-2	-2	-3	-33*	22
COc1ccccc1C1C(C#N)=C(N)Oc2cc(C)n(CCCn3ccnc3)c(=O)c21 (stereo not drawn)	-5	-7	-1	-4	0	3
CCOC(=O)c1c(NC(=O)CSc2nnc(-c3ccccc3)n2CC)sc(C(C)=O)c1C	-2	-17	23*	?	4	-5
COc1ccc(C2CC(c3ccccc3)Nc3nc(NC(=O)c4cccs4)nn32)cc1 (stereo not drawn)	2	-2	2	0	5	2
COCCn1c(SCC(=O)c2c(N)n(C3CC3)c(=O)[nH]c2=O)nnc1-c1ccc(Cl)cc1	.	.	+	.	.	.
CCc1ccc2nc3sc(C(=O)N4CCc5ccccc54)c(N)c3cc2c1	-11	159*	-2	-4	1	6
CC(Oc1ccccc1)C(=O)NC1CC(C)(C)NC(C)(C)C1 (stereo not drawn)	-1	-21	17*	?	-3	1
COc1ccc2oc(C(=O)Nc3nc(C)cs3)c(C)c2c1	.	.	73*	.	.	.
COc1ccccc1NC(=O)C(=O)N/N=C/c1ccc([N+](=O)[O-])s1	-7	79*	.	5	0	9
CCCCOc1ccccc1C(=O)NCC(=O)O	2	-3	2	9	1	0
Cc1cc(C)c2c(N)c(C(=O)c3ccccc3)sc2n1	4	-10	-3	2	-8	-2
CNCCCC12CCC(c3ccccc31)c1ccccc12	2	-4	9.6*!	2	1	0
CC(C)(C)c1cc[n+](-c2[nH]c(=O)sc2/C=N/NC([S-])=Nc2ccccc2)cc1	-48	117*	42*	-12	?	-24
O=C(O)COc1ccccc1Cc1ccccc1	143	-10	1	0	1	88*
O=C(O)CCC(=O)c1cccc2ccccc12	4	-6	-9	0	-1	-1
CCCCN(C(=O)CCCc1nc2ccccc2s1)c1c(N)n(CC(C)C)c(=O)[nH]c1=O	.	.	176*	.	.	.
O=C1Nc2ccc(F)cc2C12Nc1ccccc1-c1nnc(SCc3ccccc3F)nc1O2 (stereo not drawn)	-4	14	4	7	-5	-4
Cc1cc(C)nc(N2CCCC(C(=O)NCc3cccc(C(F)(F)F)c3)C2)n1 (stereo not drawn)	-1	-25	2	-3	-3	-10
C#C[C@]1(O)CCC2C3CCC4=Cc5oncc5CC4(C)C3CCC21C (stereo partly drawn)	.	.	13*	2	-5	.
COc1ccc(-c2cc(=O)n(-c3nc4ccccc4[nH]3)[nH]2)cc1	-7	-5	-1	56*	0	6
C=CCn1c(O)c(C=Nc2ccccc2)sc1=S	12	-13	2	-3	-3	2
COc1ccc(NC(=O)COC(=O)C23CC4CC(CC(Cl)(C4)C2)C3)c(OC)c1	0	14	171*	4	-1	-3
CN1CCN(C(=S)NC(=O)c2ccc(Br)cc2)CC1	-2	-8	1	-2	1	1
CC(=O)Nc1sc2c(c1-c1nc3ccccc3s1)CCN(C(C)C)C2	85*	-19	-6	.	.	24
Cn1c(N)c(C(=O)COC(=O)/C=C/c2ccc(Cl)cc2)c(=O)n(C)c1=O	.	.	92*	.	.	.
SMILES	Runt-SMMHC FRET	EBV gp42 inh	LANA-H2A inh	RanGTP-Impb inh	MEX-5 binding	Runt-CBFb FRET
O=c1ccc2cc([N+](=O)[O-])c(CCO)cc2o1	.	.	0	?	1	.
CSCCNCc1c(C(=O)N2CCOCC2)nc2c(C)cccn12	1	-5	-12	2	-3	2
Cc1ccc(C)c2nc3sc(C(=O)N4CCCc5ccccc54)c(N)c3cc12	6	142*	0	-17	-9	-2
CC[C@@]1(C(=O)OC)N[C@H](CN(C)C(=O)Nc2ccc(OC)cc2)[C@@H]2C(=O)N(Cc3ccccc3)C(=O)[C@@H]21	.	.	+	.	.	.
O=C(N/N=C/c1sc2ccccc2c1O)c1cccc2ccccc12	-19	-109	+	7	-1	-7
CCn1cc(C(=O)OCC(=O)c2ccccc2)c(=O)c2ccc(C)nc21	2	15	.	6	3	-1
CCCn1c(-c2ccc(OC)cc2)nc2c(=O)n(C)c(=O)[nH]c21	-1	-5	-8	0	-1	0
COC(=O)c1ccc(=O)c2nc3/c(=C/O)c(O)cc(=O)c3[nH]c12	52	98*	3	.	.	15
CC(C)(C)NC(=O)c1cc(-c2ccc3c(c2)OCO3)nc2ccccc12	.	.	1	-1	-2	.
O=C(Nn1cc(C(=O)Nc2ccc(F)cc2F)c2ccccc2c1=O)c1cnccn1	5	-5	-2	-3	0	-1
Cc1ccc2nc(N3CCN(C)CC3)c(C#N)cc2c1	12	-23	1	6	-3	4
CCOC(=O)c1cc2c(=O)n3ccccc3nc2n(C(C)C)c1=NC(=O)c1ccncc1	170*	-22	5	85*	-32*	92*
O=C(CCN1CCN(Cc2ccccc2)CC1)NNC(=O)Nc1cccc([N+](=O)[O-])c1	.	.	16*	5	4	.
Cc1cc(NC(=O)CSCC(=O)Nc2nc3ccccc3s2)no1	.	.	-1	.	.	.
Cc1ccccc1Nc1nc(N)nc(CN(C)c2ccccc2)n1	0	-16	28*	2	3	-4
CCOC(=O)N1CC=C2C(C#N)=C(N)C(C#N)(C#N)[C@H](c3ccsc3)[C@H]2C1	-5	-14	4	9	?	-1
COc1cccc(CNC(=O)CCC2CCCN(C(=O)c3cc4ccccc4o3)C2)c1 (stereo not drawn)	-1	-10	1	-1	0	-1
CCN1/C(=C/C=C/c2sc3ccccc3[n+]2CC)Sc2ccccc21	.	.	-40	26*	?	.
Cc1c(NC(=O)CN2C(=O)c3cccc4cccc2c34)c(=O)n(-c2ccccc2)n1C	-8	-8	18*	-2	0	-3
COc1ccccc1N/N=C/c1c(CO)cnc(C)c1O	7	-5	4	2	-2	-1
Cc1ccc(C(=O)N/C(=C\c2ccco2)C(=O)N2CC(C)OC(C)C2)cc1C (stereo not drawn)	.	.	2	.	.	.
CC[C@]12c3[nH]c4ccccc4c3CCN1C(=O)C(CC(=O)NCC13CC4CC(CC(C4)C1)C3)C[C@@H]2C(=O)N1CCN(C(=O)c2ccco2)CC1 (stereo partly drawn)	.	.	i	.	.	.
